Compound activity from PubChem.
Hits are enriched below; roughly 2.9% of the tested compounds scored in any of these assays.
TRPC4 PAM: allosteric potentiators of mouse TRPC4 channel. Q9QUQ5. HEK293 TRPC4beta/mu-opioid, DAMGO EC20, Fluo-4 Ca2+ flux; stronger effect = higher value. B-score at 10 µM. 310,000 compounds, 0.42% hits. AID 2227;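 active means B-score of calcium response area above 5 SD of library B-scores, with initial fluorescence ratio within 5 SD of library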;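 further: B-score of integrated fluorescence ratio over time as area under calcium response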
Kir21 block: inhibitors of mouse Kir2.1 inward-rectifier potassium channel; AID 1672; B-score at 10 µM; 310,000 compounds, 0.85% hits; P35561; HEK293-Kir2.1, FluxOR thallium flux fluorescence; stronger effect = lower value;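 active means fluorescence ratio B-score at or below minus 3 SD of library scores, with starting-brightness B-score within 2 SD, cut at about -4.2 in these data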;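 further: channel flux triggered by added potassium and thallium sulfate stimulus; B-score of peak minus minimum fluorescence over baseline after thallium stimulus; more negative B-score means stronger Kir2.1 block with less thallium influx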
TRPC6 inh: blocks the mouse TRPC6 cation channel; B-score at 10 µM; 310,000 compounds, 1.1% hits; HEK293-TRPC6, membrane potential dye, ACh-evoked depolarization; stronger effect = lower value; Q61143;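 active means B-score under library mean minus 3 SD, initial fluorescence not abnormally high, positive integrated signal ratio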;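 further: B-score derived from integrated fluorescence ratio over the kinetic read; more negative B-score means stronger inhibition of depolarization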
TRPC6 activator: activates the mouse TRPC6 cation channel; HEK293-TRPC6 membrane potential dye fluorescence; stronger effect = higher value; AID 2550; B-score at 10 µM; 310,000 compounds, 0.13% hits; Q61143;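 active means B-score of the integrated fluorescence ratio above library mean plus 3 SD, and starting fluorescence ratio within library mean plus 5 SD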;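 further: higher score means more depolarization so channel activation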
TRPC4 act: TRPC4 (mouse) channel activation. Q9QUQ5. HEK293 TRPC4beta/mu-opioid, Fluo4 calcium fluorescence; stronger effect = higher value. B-score at 10 µM. 310,000 compounds, 0.49% hits. AID 2237;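 active means B-score above 5 SD of library B-scores, and initial fluorescence ratio not above library mean plus 5 SD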;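 further: positive B-score marks a calcium rise read as TRPC4 activation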
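System – HEK293 cells stably co-expressing mouse TRPC4beta and mu-opioid receptor · Signal – Fluo4 calcium-sensitive dye fluorescence, kinetic, 1 Hz baseline · Benchmarks – buffer (low) and maximal DAMGO (high) · Read-out – B score of integrated fluorescence ratio per well · Incubation – dye loading 45 min room temperature, 110 s kinetic read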
TRPC4 inh: TRPC4 (mouse) channel inhibition | Q9QUQ5 | HEK293 TRPC4beta/mu-opioid, DAMGO-evoked Fluo4 calcium flux; stronger effect = lower value | B-score at 10 µM | 300,000 compounds, 0.39% hits | AID 2247;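 active means B-score over 3 SD under the library average, no early fluorescence shift, positive overall ratio signal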
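Signal: kinetic Fluo4 fluorescence imaging of calcium influx. Material: stable TRPC4beta/mu-opioid receptor HEK293 cells. Probe or stimulus: DAMGO in two steps, submaximal then maximal.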
* hit, by the source's call; i = inactive.

SMILES	TRPC4 PAM	Kir21 block	TRPC6 inh	TRPC6 activator	TRPC4 act	TRPC4 inh
CCc1c(-c2ccccc2)nc2ccccc2c1C(=O)N1CCC2(CC1)OCCO2	i	0.36	i	i	i	i
CCOc1cc(CNC(C)C(O)c2ccccc2)cc(Cl)c1OCC (stereo unspecified)	i	-5.58*	i	i	i	i
CN1CCN(c2ccc([N+](=O)[O-])c(N)c2)CC1	10*	0.16	i	i	i	i
C=Cn1ccnc1P(O)(=S)c1nc(C)c(CCOC(C)=O)s1 (stereo unspecified)	i	-0.36	i	i	i	i
C[n+]1c(-c2ccccc2)cc(-c2ccc(O)cc2)cc1-c1ccccc1	i	-0.46	i	i	i	i
CC(NCc1ccccc1C(F)(F)F)C(O)c1ccccc1 (stereo unspecified)	i	1.62	i	i	i	i
COc1ccc(OC)c(NC2=NCCS2)c1	i	-0.64	i	i	i	i
O=S(=O)(c1ccc(F)cc1)N1CCCCC1c1cccnc1 (stereo unspecified)	i	-4.87*	i	i	i	i
CCC(=O)OC1(c2ccccc2)CCN(C)CC1C (stereo unspecified)	i	-1.1	i	i	i	i
CC/C(=N\Nc1ccccc1)c1c(O)n(C)c(=O)n(C)c1=O	13*	-3.51	i	i	i	-6*
O=S(=O)(c1ccc(F)cc1)N1CCCC1c1cccnc1 (stereo unspecified)	i	-1.51	i	i	i	i
COc1cccc(C2CCN(CC(=O)Nc3cc(Cl)ccc3OC)CC2O)c1 (stereo unspecified)	i	1.19	i	i	i	i
CN1CCN(c2ccc([N+](=O)[O-])c(N3CCCCC3)c2)CC1	i	-1.96	i	i	i	i
COc1ccc(CCNCc2ccc(SC)cc2)cc1	i	-5.54*	i	i	101*	i
COc1ccc(N2C(=O)/C(=C/C=C/c3ccccc3[N+](=O)[O-])C(=O)NC2=S)cc1	i	-3.24	i	i	i	i
O=C1C2CCCC1C(N1CCCCC1)CC2 (stereo unspecified)	i	1.67	i	i	i	i
O=C1NC(=O)N(c2cccc(Cl)c2)C(=O)/C1=C\c1ccc(Sc2nc3ccccc3[nH]2)o1	i	-4.75*	i	i	i	i
Cc1ccc(S(=O)(=O)N2CCCC2c2cccnc2)cc1 (stereo unspecified)	i	-3.85	i	i	i	i
O=P1(N(CCCl)CCCl)NCCCO1 (stereo unspecified)	i	1.79	i	i	i	i
CN1CCN(Cc2cc(C(C)(C)C)c(O)c(C(C)(C)C)c2)CC1	11*	0.59	i	i	i	i
N=c1c2c(n(Cc3ccc(Cl)cc3Cl)c3c1CCC3)CCCC2	i	-0.4	-5.12*	i	i	i
CCOc1cccc(CNCCc2c(C)[nH]c3ccc(OC(F)(F)F)cc23)c1O	i	-13.1*	i	i	i	i
Clc1ccc(N2CCNCC2)nn1	22*	-0.04	i	i	i	i
Cc1ccc2cc(C=C(C#N)C#N)c(Cl)nc2c1	i	1.02	i	i	i	i
CC(Cc1ccccc1Sc1ccccc1)N(C)C (stereo unspecified)	i	-3.49	i	i	i	i
CCC(=O)OC1(Cc2ccc(CC)cc2)CC(C)N(C)CC1C (stereo unspecified)	i	-1.43	i	i	48*	-8*
CCC(=O)OC1(c2cccc(C)c2)CC(C)N(C)CC1C (stereo unspecified)	i	-1.85	i	i	68*	i
Oc1c(Br)cc(Br)cc1CN1CCN(Cc2ccccc2)CC1	20*	-1.79	i	i	i	i
CC12CCC3C(CC=C4CC(O)CCC43C)C1C/C(=C\c1ccccc1F)C2=O (stereo unspecified)	i	0.01	i	i	i	i
CC(NCc1ccccc1Cl)C(O)c1ccccc1 (stereo unspecified)	i	-5.65*	i	i	i	i
